Reference: BindingDB's records for doi:10.1016/j.bmcl.2007.06.010 (Institut Henri Beaufour, 2007)

Target: Melanocortin receptor 4 (Homo sapiens, UniProt P32245)
Experiment: Displacement of [125I]NDP-alphaMSH from human melanocortin 4 receptor expressed in CHOK1 cells
Outline: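 Membranes from CHO-K1 cells stably expressing human MC1, MC3, MC4 or MC5 receptor, 1–10 µg protein/well, in 50 mM Tris-HCl pH 7.4 with 0.2% BSA, 5 mM MgCl2, 1 mM CaCl2, 0.1 mg/mL bacitracin. Incubated with increasing test compound and 0.1–0.3 nM [125I]NDP-α-MSH, 90–120 min at 37 °C depending on subtype. Filtration on PEI-presoaked GF/C filters, cold buffer washes, radioactivity counted; nonlinear regression; three independent measurements.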

Sequence of Melanocortin receptor 4 (P32245 whole entry): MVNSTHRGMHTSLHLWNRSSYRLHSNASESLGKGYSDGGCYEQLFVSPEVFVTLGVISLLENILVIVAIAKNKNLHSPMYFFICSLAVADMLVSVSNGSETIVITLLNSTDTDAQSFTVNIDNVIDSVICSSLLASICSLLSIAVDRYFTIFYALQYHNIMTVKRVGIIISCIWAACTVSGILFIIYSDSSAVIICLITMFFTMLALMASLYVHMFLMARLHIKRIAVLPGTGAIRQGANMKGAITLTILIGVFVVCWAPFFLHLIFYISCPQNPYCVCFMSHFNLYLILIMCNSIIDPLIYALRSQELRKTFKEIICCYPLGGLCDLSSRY

CC(C)CCN(CCC(C)C)C(=O)c1ccc2nc(NCc3ccccc3)n(CCCN3CCCCC3)c2c1 [2-(benzylamino)-N,N-diisopentyl-3-(3-(piperidin-1-yl)propyl)-3H-benzo[d]imidazole-5-carboxamide]
Ki: 17 nM
